Test results as given in PubChem BioAssay AID504543 (Southern Research Specialized Biocontainment Screening …, 2011).
Values belong to the compound of their own block, whether it stands above or below them. Active and inactive are the calls of the source.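 Rule for the calls: active = phage lysis blocked by at least 50% at any tested concentration; inactive = the rest.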

Legend:
[1] = inhibitors of K1F phage lysis of E. coli UTI89, dose response, capsule biogenesis inhibitor project, strain UTI89, C7 control, set 2 (AID 504543); settings: E. coli UTI89 K1F phage lysis inhibition, OD600 3 h; at 300 µM (top of the series)
Method in brief: (§1)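 System: Escherichia coli UTI89 (K1 capsule) plus phage-resistant kpsM mutant; Medium: LB broth, overnight cultures diluted 1:100; Timing: 1.25 h compound pre-incubation at 37 °C, 3 h phage exposure; Signal: OD600 absorbance; Control set: phage-resistant kpsM mutant and 1% DMSO vehicle wells.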

[2] = tested on: E. coli UTI89 K1F phage lysis inhibition, OD600 3 h; test: as above; settings: for CC50: measured here: cytotoxicity
Method in brief: as §1

Compound: CCN(CC)c1ccc2c(-c3ccc(S(=O)(=O)O)cc3S(=O)(=O)O)c3ccc(=[N+](CC)CC)cc-3oc2c1
- inhibition of phage lysis [1]: -8.77% (inactive)
- CC50 [2]: < 2.35 µM

Compound: O=C(Nc1cccc(C2=NCCN2)c1)Nc1cccc(C2=NCCN2)c1
- inhibition of phage lysis [1]: 14.2% (inactive)
- CC50 [2]: 69.1 µM

Compound: Cc1cccc(-c2cc(C(=O)O)c3ccccc3n2)c1
- inhibition of phage lysis [1]: -1.53% (inactive)
- CC50 [2]: 138 µM

Compound: NC(N)=N/N=C/c1ccc(OCc2ccccc2)cc1
- inhibition of phage lysis [1]: -28.3% (inactive)
- CC50 [2]: 9.38 µM

Compound: COc1ccc(-c2cc(C(=O)O)c3ccccc3n2)cc1
- inhibition of phage lysis [1]: 1.1% (inactive)
- CC50 [2]: 112 µM

- IC50 [2]: 201 µM
Compound: O=C1c2c(O)ccc(O)c2C(=O)c2c(NCCNCCO)ccc(NCCNCCO)c21
- CC50 [2]: > 300 µM

Compound: COc1cc(/C=N/N=C(N)N)ccc1OCc1ccccc1Cl
- inhibition of phage lysis [1]: -29.8% (inactive)
- CC50 [2]: 11.4 µM

- IC50 [2]: 135 µM
Compound: N=C(N)SCCc1cccc(CCSC(=N)N)c1
- CC50 [2]: 181 µM
